# Bioassay records: PubChem BioAssay, several laboratories
# Most compounds without a hit are left out; they make up all but 1.7% or so of the library.
# SR-BI DiI inh – blocks mouse SR-BI lipid uptake from DiI-HDL; Q61009; ldlA[mSR-BI] CHO cells, DiI-HDL uptake fluorescence, 3 h; inhibition, % at 12.5 µM; 320,000 compounds, 0.96% hits; AID 488896;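 active means mean replicate inhibition of at least 70% and a set share of replicates each scoring 70 or more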;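 further: 0% = median of neutral control wells and 100% = median of positive control wells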
# Target sequence (Q61009 whole entry, looked up): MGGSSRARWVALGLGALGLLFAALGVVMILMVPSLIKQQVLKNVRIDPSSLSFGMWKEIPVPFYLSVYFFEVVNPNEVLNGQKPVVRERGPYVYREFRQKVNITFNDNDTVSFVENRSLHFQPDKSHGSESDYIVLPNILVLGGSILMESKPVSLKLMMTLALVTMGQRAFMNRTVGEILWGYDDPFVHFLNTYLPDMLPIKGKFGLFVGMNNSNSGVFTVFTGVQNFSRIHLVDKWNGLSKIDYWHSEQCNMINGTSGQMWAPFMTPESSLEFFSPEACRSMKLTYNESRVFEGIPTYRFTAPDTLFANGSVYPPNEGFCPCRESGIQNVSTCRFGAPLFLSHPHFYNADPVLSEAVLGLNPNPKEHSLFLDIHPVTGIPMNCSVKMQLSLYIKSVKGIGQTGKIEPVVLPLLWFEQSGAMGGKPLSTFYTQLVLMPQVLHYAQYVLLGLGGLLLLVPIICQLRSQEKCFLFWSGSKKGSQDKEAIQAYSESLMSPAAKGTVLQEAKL
# V-ATPase pHluor – regulators of yeast V-ATPase proton transport; S. cerevisiae, pHLuorin cytosolic pH fluorescence; response, % at 10 µM; 350,000 compounds, 0.37% hits; AID 504577; in the data active means response mostly above about 7.3%, no sharp cut-off; inactive means mostly below about 5.4%; further: actives read high
# Vif imaging – inhibitors of HIV Vif; inhibition, % at 7.49 µM; 340,000 compounds, 0.35% hits; HEK293T cells, Vif self-association by quenched fluorescence, imaging, 24 h; in the data active means inhibition above about 50%, passing the limit was not always enough
# NTR1 ag – agonists of human neurotensin receptor NTR1; 330,000 compounds, 0.17% hits; NTR1-U2OS beta-arrestin-GFP spot imaging, agonist mode; activation, % at 20 µM; P30989; AID 493036;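 active means activation at or above 40% of the spot to cytoplasm intensity ratio, with at least 20 cells analyzed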;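 further: 0% = DMSO without peptide and 100% = 100 nM NTR1 peptide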
# CaV13 FRET inh – Disruptors of the CACNA1D IQ motif to Ca2+-dependent inactivation inhibitor domain association, primary screening, Förster resonance energy transfer in intact living … | HEK cells, CFP/YFP FRET ICDI-IQ, plate reader, 10 min; percent FRET-ratio fall versus neutral wells | inhibition, % at 12.3 µM | 340,000 compounds, 0.098% hits | AID 743397;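 active means mean replicate inhibition of at least 30% and at least 1% of replicates passing that level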;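 further: 0% = median of the neutral control wells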
# SR-BI uptake up – SR-BI HDL lipid transfer activation. CHO ldlA[mSR-BI] cells, DiI-HDL uptake fluorescence, 3 h; 100 = double the neutral-control signal. activation, % at 12.5 µM. 320,000 compounds, 0.096% hits;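 active means mean replicate activation of at least 60% and every replicate at or above 60%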;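 further: 0% = median plate neutral-control signal and 100% = twice that signal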
#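 Material: SR-BI-overexpressing, LDLR-lacking CHO cells; schedule: compound exposure 3 h, 37 °C; reagent: DiI-labelled HDL at 10 µg/mL final; technique: bottom-read fluorescence, 550/595 nm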
# * = called active by the depositor; i = inactive; . = no result given.
SMILES,SR-BI DiI inh,V-ATPase pHluor,Vif imaging,NTR1 ag,CaV13 FRET inh,SR-BI uptake up
Cc1ccccc1SCC(=O)Nc1ccc(N2CCOCC2)cc1,5,-1,-1,1,-5,-5
COc1ccc(NC(=O)CNC(=O)Cn2c(C)cc3ccccc3c2=O)cc1OC,1,0,-14,2,-6,-1
COCCn1c(=N)c(S(=O)(=O)c2ccc(F)cc2)cc2c(=O)n3ccccc3nc21,-31,-2,5,2,104*,31
COc1ccc2nc(NC(=O)CCc3cc(OC)c(OC)c(OC)c3)sc2c1,72*,-2,-4,1,1,-72
Cc1ccnc(NC(=O)C(C)n2cc([N+](=O)[O-])cn2)c1 (stereo not given),-21,-1,2,0,-3,21
CN(C)c1ccc(/C=C(\Cl)c2nc3ccccc3s2)cc1,-6,1,1,.,.,6
Nc1nc(SCc2ccc(Cl)cc2Cl)nc2nc3c(cc12)CCCC3,8,128*,-3,23,-5,-8
C[C@H](NC(=O)c1nc[nH]c1C(=O)NCc1ccc(CNC(=O)OC(C)(C)C)cc1)c1ccccc1,57,1,-3,19,-9,-57
C=CCN(c1ccccc1)S(=O)(=O)c1cccc(C(=O)Nc2ccc(N3CCOCC3)cc2)c1,80*,2,.,1,-5,-80
C#CCOCCOCCOCCNc1nc(N2CCN(C(=O)[C@H]([C@@H](C)CC)n3cc([C@@H](N)CO)nn3)CC2)nc(N2CCN(C(=O)[C@H](Cc3cc4ccccc4[nH]3)n3cc([C@@H](N)C(C)CC)nn3)CC2)n1 (stereo not given in full),.,.,.,-2,.,.
COc1ccccc1NC(=O)c1ccc(NC(=O)CN2CCN(C(=O)c3ccco3)CC2)cc1,79*,-1,.,0,10,-79
CN1/C(=C\C=Nc2ccc3ccccc3c2)C(C)(C)c2ccccc21,17,-2,78*,2,.,.
COc1ccc(NC(=O)c2ccco2)cc1NC(=O)c1c(F)c(F)c(OC)c(F)c1F,68,1,19,-1,-4,-68
COc1ccc([N+](=O)[O-])cc1NC(=O)Nc1ccc(OC)c(OC)c1,76*,3,-3,1,-4,-76
N=c1oc2cc(O)ccc2cc1C(=O)Nc1nc2ccccc2s1,-31,2,3,.,81*,31
Cc1ccc(C(C)C)c(OCc2ccc(C(=O)N/N=C/c3cccc(O)c3O)cc2)c1,136*,-3,4,.,-3,-136
COc1ccc([N+](=O)[O-])cc1N/C(=N/S(=O)(=O)c1ccccc1)c1ccccc1,73*,0,-14,1,-6,-73
CC(=O)c1c(C)[nH]c(C(=O)NCc2ccc(Cl)cc2)c1C,.,-3,.,.,-5,.
Cc1ccc(NC2OC(CO)C(O)C2O)cc1[N+](=O)[O-] (stereo not given),-10,-2,13,-1,-6,10
COCCn1c(=N)c(S(=O)(=O)c2ccc(Br)cc2)cc2c(=O)n3ccccc3nc21,-24,7,-2,5,3,24
COc1ccccc1-c1cn[nH]c1-c1ccc(OCc2ccc([N+](=O)[O-])cc2)cc1O,39,0,0,10,-5,-39
O=C(Nc1ccccc1)Nc1cc(Cl)cc(Cl)c1,44,0,-16,12,-5,-44
CN(C)S(=O)(=O)c1cccc(C(=O)NC2CCSc3ccccc32)c1 (stereo not given),-7,4,99*,0,-2,7
COc1cccc(N2CCN(c3ncnc4c3[nH]c3ccc(F)cc34)CC2C)c1 (stereo not given),72*,.,1,-3,-7,-72
CC(C)n1c(CN(C)Cc2ccccc2)nc2c1c(=O)n(C)c(=O)n2C,.,.,.,5,-14,.
SMILES,SR-BI DiI inh,V-ATPase pHluor,Vif imaging,NTR1 ag,CaV13 FRET inh,SR-BI uptake up
O=C(c1ccccc1)C(Nc1cccc([N+](=O)[O-])c1)c1ccccc1 (stereo not given),-1,0,6,.,-2,1
CN1\C(=C/C=C/C=C/C=[N+](C)C)C(C)(C)c2ccccc21,-182,-2,0,.,-26,182*
CC(C)N1CCC1(C)C(=O)Nc1ccc(-n2cccc2)cc1 (stereo not given),.,.,.,.,-7,.
COc1ccc(NC(=O)CCC(=O)N/N=C/c2cn(C)nc2C)cc1,0,-7,54*,0,-4,0
Cc1cc(C(=O)N/N=C/c2cc(N=Nc3ccccc3)ccc2O)n[nH]1,115*,-2,0,.,.,-115
Cc1ccc(N(CC(=O)NC2CCCCC2)C(=O)Cn2nnc(-c3ccc(C)o3)n2)cc1,-28,13*,10,1,5,28
COc1ccc(NC(=O)c2[nH]c(C)c(C(C)=O)c2C)cc1S(=O)(=O)N1CCOCC1,64,-2,-5,3,-5,-64
Nc1ccccc1Nc1ccc([N+](=O)[O-])cc1[N+](=O)[O-],-15,.,7,-1,-4,15
CCCCCCN1CC(O)=C(c2nc3ccccc3[nH]2)C1=N,19,13*,-2,0,-8,-19
COC(=O)[C@@]12C[C@@H](CC(=O)NCCC(C)C)C(=O)N(Cc3ccc4c(c3)OCO4)C1=CCC(C)(C)C2,.,.,.,.,-8,.
Cc1ccc(-c2cc3cccc[n+]3cc2-c2ccc(C)cc2)cc1,11,0,-24,8,-5,-11
COc1ccc(/C=N/NC(=O)c2nc(-c3ccccc3)cc(-c3ccccc3)n2)cc1OC,67,3,3,5,.,-67
COc1ccc(O)c(/C=N/NC(=O)c2ccc(N3CCCC3=O)cc2)c1,.,-2,-4,-1,-5,.
O=C(NNC(=O)c1ccc[nH]1)Nc1cc(Cl)cc(Cl)c1,.,1,55*,3,-5,.
O=C(O)C1CCCN1C(=O)c1cccc(Cl)c1 (stereo not given),.,.,.,.,-12,.
O=C(N/N=C/c1cc([N+](=O)[O-])ccc1O)C12CC3CC(CC(C3)C1)C2,136*,2,-12,0,-7,-136
COc1ccccc1Nc1ccc(N)cc1,84*,1,5,1,1,-84
Cc1nc2ccccc2n1S(=O)(=O)c1ccc(Br)cc1,-65,-1,.,5,-3,65*
c1ccc(-c2csc(NC3=NCCCCC3)n2)cc1,-8,3,6,-2,-14,8
COC(=O)C1=CN(C)C=C(C(=O)OC)C1c1ccccc1Cl,7,-4,29,-2,36*,-7
O=C(OCn1ncc(Cl)c(Cl)c1=O)c1ccc(C(F)(F)F)cc1,5,4,-2,-2,-9,-5
COc1ccc(-c2c/c(=N\c3nc(-c4ccccc4)c(C)s3)c3ccccc3o2)cc1O,80*,-1,-84,-2,-5,-80
COC(=O)[C@@H]1C[C@@H]2CC[C@@H](O)C[C@@H]2N1Cc1ccc(Cl)cc1,-14,0,-2,0,-4,14
